Results on 17 compounds are retold here after PubChem BioAssay.

A short description of assay [1]: RPL19A-GFP modulators, yeast TOR pathway, confirmation, cell-based, S. cerevisiae, flow cytometry, cherry picks, mother/daughter gates (AID 2270;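 active means GFP response below 50% of the DMSO control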). As to conditions: S. cerevisiae RPL19A-GFP strain, 3 h, at 10 µM, stronger effect = lower value, 100 = same GFP as DMSO wells. On the technique in general: In flow cytometry, cells or beads pass a laser one at a time.
A short description of assay [2]: LAP4-GFP expression modulators in yeast, confirmation, cell-based, cherry picks, flow cytometry, mother/daughter gates (AID 2271;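 active means GFP response above 150% of the DMSO control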;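 further: ratio of sample to DMSO plate mean so 100% equals DMSO level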). To be noted: S. cerevisiae LAP4-GFP strain, 3 h, at 10 µM, stronger effect = higher value, 100 means same as DMSO control. Summed up:
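Material – Alexa Fluor 633-labelled Saccharomyces cerevisiae GFP-fusion strain, single-plex · Incubation – compound exposure 3 h at 30 °C, end-over-end rotation · Measured by – GFP by flow cytometry · Measure – median GFP fluorescence as percent of plate-mean DMSO wells · Control set – positive rapamycin (400 ng/mL), negative DMSO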

Assay [3] can be described thus: modulators of MEP2-GFP levels in yeast, confirmation, S. cerevisiae, flow cytometry GFP, cherry picks (AID 2272;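 active means GFP response above 150% of the DMSO control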;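 further: ratio of well signal to plate DMSO mean so 100% equals DMSO level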). As to conditions: S. cerevisiae MEP2-GFP strain, 3 h, at 10 µM, stronger effect = higher value.
The nature of assay [4]: AGP1-GFP expression modulators, hit retest, confirmation, cell-based, flow cytometry, S. cerevisiae, cherry picks (AID 2273).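 Further: median GFP channel fluorescence over the whole cell population gate.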 To be noted: S. cerevisiae AGP1-GFP strain, 3 h, at 10 µM.
Assay [5] is described as follows: modulators of CIT2-GFP expression in yeast, confirmation, S. cerevisiae, GFP fusion, cherry picks, mother/daughter gates (AID 2274). As to conditions: S. cerevisiae CIT2-GFP strain, flow cytometry, 3 h, at 10 µM, stronger effect = higher value.
The mark [6] stands for this setting: measured here: daughter cell gate.
Setting [7] is: measured here: mother cell gate.
[8] abbreviates: measured here: daughter cell gate response.
Where [9] appears, read: measured here: mother cell gate response.

Calls of active or inactive are those of the source.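 How the source made its calls, unless noted: active means GFP response above 150% of the DMSO level; inconclusive means fewer than 70 events counted for a yeast strain; inactive means the rest.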

Take `CCCc1[nH]nc2c1C(c1ccc(OC)c(Cn3nnc4ccccc43)c1)C(C#N)=C(N)O2` (configuration not stated): the GFP response vs DMSO in assay [1] was 98% (inactive); in assay [1] (setting [6]) it was 98.6%; in assay [1] (setting [7]) it was 98.2%; in assay [3], 100% (inactive). In addition, the GFP response relative to DMSO in assay [2] was 104% (inactive); in assay [2] (setting [8]), 102%; in assay [2] (setting [9]), 103%. The GFP response, % of DMSO in assay [4] is 103% (inactive); in assay [5], 99.7% (inactive); in assay [5] (setting [6]) it was 99.1%; in assay [5] (setting [7]), 99.7%.

Take `COc1ccc(/C=C/C(=O)c2ccc(OC)cc2O)cc1`: the GFP response vs DMSO is 99.9% (inactive) in assay [1], 100% in assay [1] (setting [6]), 99.3% in assay [1] (setting [7]) and 104% (inactive) in assay [3]. In addition, the GFP response relative to DMSO in assay [2] was 98.8% (inactive); in assay [2] (setting [8]), 99.3%; in assay [2] (setting [9]), 100%. The GFP response, % of DMSO in assay [4] was 100% (inactive); in assay [5], 102% (inactive); in assay [5] (setting [6]), 102%; in assay [5] (setting [7]) it was 100%.

Take `CCCc1[nH]nc2c1C1(C(=O)N(CC)c3ccccc31)C(C#N)=C(N)O2` (configuration not stated): the GFP response vs DMSO in assay [1] is 96.6% (inactive); in assay [1] (setting [6]), 95.9%; in assay [1] (setting [7]) it was 96.9%; in assay [3] it was 98.3% (inactive). For the same compound, the values for the GFP response relative to DMSO in assay [2], in assay [2] (setting [8]) and in assay [2] (setting [9]) were 96.7% (inactive), 97.6% and 94%, respectively. In addition, the GFP response, % of DMSO in assay [4] was 98.5% (inactive); in assay [5], 101% (inactive); in assay [5] (setting [6]), 99.1%; in assay [5] (setting [7]) it was 101%.

Regarding `CS/C(N)=N/N=C/c1ccc2c(c1)OCO2`, the GFP response vs DMSO is 97.8% (inactive) in assay [1], 98.9% in assay [1] (setting [6]), 97.7% in assay [1] (setting [7]) and 100% (inactive) in assay [3]. Besides, the values for the GFP response relative to DMSO in assay [2], in assay [2] (setting [8]) and in assay [2] (setting [9]) were 106% (inactive), 102% and 108%, respectively. Besides, the GFP response, % of DMSO was 102% (inactive) in assay [4], 103% (inactive) in assay [5], 103% in assay [5] (setting [6]) and 102% in assay [5] (setting [7]).

As to `O=c1c(-c2ccc(Cl)cc2)[n+]([O-])c2ccccc2n1O`, the GFP response vs DMSO in assay [1] is 103% (inactive); in assay [1] (setting [6]), 102%; in assay [1] (setting [7]) it was 103%; in assay [3], 112% (inactive). Also, the GFP response relative to DMSO in assay [2] is 193% (active); in assay [2] (setting [8]), 141%; in assay [2] (setting [9]) it was 177%. Also, the GFP response, % of DMSO in assay [4] was 93% (inactive); in assay [5], 92.1% (inactive); in assay [5] (setting [6]), 90.9%; in assay [5] (setting [7]), 91%.

On to `C=CCn1c(=O)c(C(=O)Nc2ccccc2C(=O)OCC)c(O)c2ccccc21`, for which the GFP response vs DMSO is 100% (inactive) in assay [1], 101% in assay [1] (setting [6]), 101% in assay [1] (setting [7]) and 99.5% (inactive) in assay [3]. For the same compound, the figures for the GFP response relative to DMSO in assay [2], in assay [2] (setting [8]) and in assay [2] (setting [9]) were 87.2% (inactive), 86.4% and 89.7%, respectively. In addition, the GFP response, % of DMSO in assay [4] was 101% (inactive); in assay [5], 96.4% (inactive); in assay [5] (setting [6]) it was 96.4%; in assay [5] (setting [7]), 95.6%.

`CSc1ccc(/C=C/C(=O)c2c(O)cc(C)oc2=O)cc1`: the GFP response vs DMSO is 105% (inactive) in assay [1], 106% in assay [1] (setting [6]), 103% in assay [1] (setting [7]) and 120% (inactive) in assay [3]. In addition, the GFP response relative to DMSO in assay [2] was 131% (inactive); in assay [2] (setting [8]), 125%; in assay [2] (setting [9]), 135%. Also, the GFP response, % of DMSO in assay [4] was 96.3% (inactive).

Regarding `CCn1cc(/C=C/c2cc[n+](C)cc2)c2ccccc21`, the GFP response vs DMSO was 105% (inactive) in assay [1], 101% in assay [1] (setting [6]), 107% in assay [1] (setting [7]) and 154% (inactive) in assay [3]. Also, the values for the GFP response relative to DMSO in assay [2], in assay [2] (setting [8]) and in assay [2] (setting [9]) were 117% (inactive), 119% and 117%, respectively. Moreover, the GFP response, % of DMSO in assay [4] was 108% (inactive).

As for `O=C(Nc1cc(Sc2ccccn2)cc([N+](=O)[O-])c1)c1ccc([N+](=O)[O-])cc1`, the GFP response vs DMSO in assay [1] is 97.8% (inactive); in assay [1] (setting [6]), 98.4%; in assay [1] (setting [7]), 96.9%; in assay [3], 110% (inactive). For the same compound, the GFP response relative to DMSO was 98.9% (inactive) in assay [2], 101% in assay [2] (setting [8]) and 98.4% in assay [2] (setting [9]). Further, the GFP response, % of DMSO in assay [4] is 104% (inactive); in assay [5], 107% (inactive); in assay [5] (setting [6]), 106%; in assay [5] (setting [7]), 106%.

In the case of `O=C(Nc1ccc(F)cc1)C1CCCN(c2cnccn2)C1` (configuration not stated), the GFP response vs DMSO in assay [1] is 102% (inactive); in assay [1] (setting [6]), 101%; in assay [1] (setting [7]), 102%; in assay [3], 96.8% (inactive). Besides, the GFP response relative to DMSO in assay [2] was 99.5% (inactive); in assay [2] (setting [8]), 99.1%; in assay [2] (setting [9]) it was 100%. In addition, the GFP response, % of DMSO in assay [4] was 105% (inactive); in assay [5], 102% (inactive); in assay [5] (setting [6]), 99.2%; in assay [5] (setting [7]), 103%.

In the case of `C=CCn1c(C)c(/C=C/c2cc[n+](C)cc2)c2ccccc21`, the GFP response vs DMSO in assay [1] is 99.6% (inactive); in assay [1] (setting [6]), 99.8%; in assay [1] (setting [7]), 98.1%; in assay [3], 147% (inactive). In addition, the GFP response relative to DMSO was 133% (inactive) in assay [2], 136% in assay [2] (setting [8]) and 129% in assay [2] (setting [9]). Besides, the GFP response, % of DMSO in assay [4] is 101% (inactive); in assay [5], 141% (inactive); in assay [5] (setting [6]), 142%; in assay [5] (setting [7]), 139%.

Consider `O=C1c2ccccc2C2=Nc3ccccc3SC(c3cccc(F)c3)C12` (configuration not stated), for which the GFP response vs DMSO in assay [1] is 102% (inactive); in assay [1] (setting [6]), 98.4%; in assay [1] (setting [7]), 102%; in assay [3], 139% (inactive). Moreover, the GFP response relative to DMSO in assay [2] was 106% (inactive); in assay [2] (setting [8]), 108%; in assay [2] (setting [9]), 102%. Besides, the GFP response, % of DMSO was 103% (inactive) in assay [4], 117% (inactive) in assay [5], 106% in assay [5] (setting [6]) and 106% in assay [5] (setting [7]).

With `O=C(COC(=O)c1n[nH]c2ccccc12)c1cc(F)ccc1F`, the GFP response vs DMSO in assay [1] was 99.5% (inactive); in assay [1] (setting [6]) it was 99%; in assay [1] (setting [7]), 101%; in assay [3], 97.8% (inactive). The values for the GFP response relative to DMSO in assay [2], in assay [2] (setting [8]) and in assay [2] (setting [9]) were 97.4% (inactive), 98.7% and 98.3%, respectively. In addition, the GFP response, % of DMSO was 97.6% (inactive) in assay [4], 97.8% (inactive) in assay [5], 96.5% in assay [5] (setting [6]) and 99.8% in assay [5] (setting [7]).

For `COc1ccc(C(=O)c2nccc3ccccc23)cc1`, the GFP response vs DMSO in assay [1] is 96.8% (inactive); in assay [1] (setting [6]) it was 86.1%; in assay [1] (setting [7]), 91.3%; in assay [3] it was 96.2% (inactive). The figures for the GFP response relative to DMSO in assay [2], in assay [2] (setting [8]) and in assay [2] (setting [9]) were 106% (inactive), 104% and 99.3%, respectively. The GFP response, % of DMSO in assay [4] is 100% (inactive); in assay [5], 98.3% (inactive).

Take `CCCc1[nH]nc2c1C(c1ccc(OC(=O)N3CCOCC3)cc1)C(C#N)=C(N)O2` (configuration not stated): the GFP response vs DMSO in assay [1] was 98.2% (inactive); in assay [1] (setting [6]), 97.1%; in assay [1] (setting [7]), 96.4%; in assay [3], 100% (inactive). Moreover, the GFP response relative to DMSO was 97.9% (inactive) in assay [2], 94.4% in assay [2] (setting [8]) and 94% in assay [2] (setting [9]). Besides, the GFP response, % of DMSO in assay [4] was 102% (inactive); in assay [5] it was 101% (inactive).

With `CC1=CCC(C(=O)O)C(C(=O)Nc2ccc(-c3nc4ccc(C)cc4s3)cc2)C1` (configuration not stated), the GFP response vs DMSO in assay [1] is 99.2% (inactive); in assay [1] (setting [6]), 100%; in assay [1] (setting [7]), 100%; in assay [3], 98.8% (inactive). Besides, the GFP response relative to DMSO in assay [2] is 96.1% (inactive); in assay [2] (setting [8]), 96.6%; in assay [2] (setting [9]), 96.2%. The GFP response, % of DMSO in assay [4] is 101% (inactive); in assay [5] it was 112% (inactive); in assay [5] (setting [6]) it was 110%; in assay [5] (setting [7]), 113%.

In the case of `O=[N+]([O-])c1c(Nc2ccccn2)cc(Cl)c2nonc12`, the GFP response vs DMSO was 139% (inactive) in assay [1], 86.3% in assay [1] (setting [6]), 129% in assay [1] (setting [7]) and 966% (active) in assay [3]. For the same compound, the results for the GFP response relative to DMSO in assay [2], in assay [2] (setting [8]) and in assay [2] (setting [9]) were 478% (active), 123% and 522%, respectively. Further, the GFP response, % of DMSO is 143% (inactive) in assay [4], 979% (active) in assay [5], 103% in assay [5] (setting [6]) and 906% in assay [5] (setting [7]).
